High-throughput results from PubChem BioAssay.
Only some compounds are listed: those with a hit (about 3.7% of all), similar ones and a draw of the others.
Kir21 block: inhibitors of mouse Kir2.1 inward-rectifier potassium channel | HEK293-Kir2.1, FluxOR thallium flux fluorescence; active compounds read low | B-score at 10 µM | Inward rectifier potassium channel 2 (Mus musculus), P35561 | 310,000 tested, 0.85% active;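 active = fluorescence ratio B-score at or below minus 3 SD of library scores, with starting-brightness B-score within 2 SD, cut at about -4.2 in these data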;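 also: channel flux triggered by added potassium and thallium sulfate stimulus; B-score of peak minus minimum fluorescence over baseline after thallium stimulus; more negative B-score means stronger Kir2.1 block with less thallium influx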
hERG protect: hERG rescue from dofetilide block, primary screen, cell-based, CHO-hERG, FluxOR thallium flux, dofetilide IC70 | AID 1511, 2009 | activation (rescue from dofetilide block), less the hit threshold, % at 10 µM | 310,000 tested, 0.51% active | dofetilide IC70 present;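 active = activation above the mean of controls blocked by dofetilide plus 5 SD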;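 also: thallium influx through hERG after potassium depolarization seen as dye fluorescence rise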
KCNQ1 act: potentiators or activators of KCNQ1 channel, primary screen, cell-based, thallium flux, high-throughput; 310,000 tested, 0.35% active; CHO-K1 KCNQ1, thallium flux FluxOR fluorescence; active compounds read high; AID 2648, 2010; B-score at 10 µM;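 active = fluorescence ratio B-score, a plate-corrected score, at least three library SD, with initial intensity B-score within 5 SD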
Target sequence (P51787 whole entry, looked up): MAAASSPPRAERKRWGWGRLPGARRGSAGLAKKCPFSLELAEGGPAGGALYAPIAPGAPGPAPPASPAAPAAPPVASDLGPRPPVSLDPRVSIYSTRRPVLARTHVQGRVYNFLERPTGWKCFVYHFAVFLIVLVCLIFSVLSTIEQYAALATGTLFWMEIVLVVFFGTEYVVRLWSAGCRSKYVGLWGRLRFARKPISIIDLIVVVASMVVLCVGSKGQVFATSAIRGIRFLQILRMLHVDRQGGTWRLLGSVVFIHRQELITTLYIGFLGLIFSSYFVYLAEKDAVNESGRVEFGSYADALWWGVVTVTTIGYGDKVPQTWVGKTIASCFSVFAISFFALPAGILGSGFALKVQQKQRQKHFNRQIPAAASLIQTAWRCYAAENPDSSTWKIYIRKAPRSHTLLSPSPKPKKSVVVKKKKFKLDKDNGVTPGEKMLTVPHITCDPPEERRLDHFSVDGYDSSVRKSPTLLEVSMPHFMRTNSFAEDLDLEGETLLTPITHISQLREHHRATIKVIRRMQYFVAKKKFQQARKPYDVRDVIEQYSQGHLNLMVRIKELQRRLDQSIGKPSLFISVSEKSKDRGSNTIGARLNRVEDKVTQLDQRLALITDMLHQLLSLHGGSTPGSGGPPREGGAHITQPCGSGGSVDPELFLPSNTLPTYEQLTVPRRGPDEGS
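Test system: CHO-K1 cells stably expressing KCNQ1 / Medium: assay buffer / Also added: depolarizing K+/Tl+ stimulus, K2SO4 and Tl2SO4 each 12.5 mM in 5x stock / Incubation: 90 min dye loading and 20 min compound exposure, both at room temperature / Signal: thallium influx via FluxOR fluorescence, kinetic imaging / Evaluation: B score of baseline-normalized fluorescence ratio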
KCNQ1 inh: inhibitors of human KCNQ1 channel, primary screen, cell-based, thallium flux, high-throughput; CHO-K1 KCNQ1, FluxOR thallium flux fluorescence; active compounds read high; AID 2642, 2010; B-score at 10 µM; 310,000 tested, 1.3% active; Potassium voltage-gated channel subfamily KQT member 1 (Homo sapiens), P51787;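 active = compounds whose thallium flux B-score, printed positive for inhibition, exceeds three library SD while starting fluorescence stays within three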;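 also: channel opened by potassium depolarization with thallium stimulus after 20 min compound exposure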
KCNK3 block: human KCNK3 channel inhibitors, primary screen, CHO cells, FluxOR thallium flux, B-score; 340,000 tested, 0.84% active; Potassium channel subfamily K member 3 (Homo sapiens), O14649; AID 602410, 2012; FluxOR fluorescence; active compounds read low; B-score at 10 µM;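 active = B-score under library mean minus 4 SD, starting fluorescence ratio at most library mean plus 5 SD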;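 also: more negative B-score means stronger inhibition of thallium flux through KCNK3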
KCNK9 block: KCNK9 potassium channel inhibitors, primary screen, HEK293 cells, thallium flux; B-score at 10 µM; 310,000 tested, 1.2% active; Potassium channel subfamily K member 9 (Homo sapiens), Q9NPC2; FluxOR thallium flux fluorescence; active compounds read low;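 active = ratio B-score over 3 SD below the library mean, with starting fluorescence within 5 SD of its mean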;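 also: negative B-score means less thallium flux so channel inhibition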
KCNK9 inh conf: KCNK9 potassium channel inhibitors, confirmation, HEK293 cells, thallium flux, duplicate; shares compounds with KCNK9 block; FluxOR thallium flux fluorescence; inhibition, % at 10 µM; 4,900 tested, 43% active;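 active = thallium signal inhibited by more than 5 SD of the compound-free buffer control wells, on both duplicate plates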;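 also: 0% = assay buffer control wells without compound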
Kir2-1 spec: mouse Kir2.1 channel inhibition, confirmation, selectivity assay for KCNK9 modulator project, cell-based, HEK293, thallium flux; shares compounds with KCNK9 block; Kir2.1 cells, FluxOR thallium flux fluorescence; inhibition, % at 10 µM; 4,900 tested, 4% active; AID 492993, 2010;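 active = thallium signal drop more than 5 SD beyond the mean of the no-compound control wells, seen in both duplicate plates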;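 also: signal is fluorescence rise after thallium addition divided by baseline fluorescence; plate controls were assay buffer only for no effect and full block by chlorpromazine control for full effect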
KCNK9 uninduced: thallium flux in non-induced HEK293 cells, confirmation, counter-screen for KCNK9 inhibitor project, cell-based, second counter screen, non-induced KCNK9-HEK293; shares compounds with KCNK9 block; FluxOR thallium flux; inhibition, % at 10 µM; 4,900 tested, 40% active;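 active = thallium signal drop beyond 5 SD of the untreated control mean, on both duplicate plates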;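 also: plate controls were buffer only IC0 wells for no effect and SID17386958 at its maximal inhibitory level for full effect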
The depositor's hits bear a star; i = inactive; . = no result given.

SMILES | Kir21 block | hERG protect | KCNQ1 act | KCNQ1 inh | KCNK3 block | KCNK9 block | KCNK9 inh conf | Kir2-1 spec | KCNK9 uninduced
O=C1C(=O)c2c(C(=O)c3ccccc3)coc2-c2ccccc21 | 2.2 | -33 | i | 7* | i | -15* | 60%* | i | 38%*
COc1ccc(N2CC(C(=O)Nc3ccc(S(=O)(=O)N4CCCCC4)cc3)CC2=O)cc1 (stereo not drawn) | 0.11 | -14 | i | i | i | i | . | . | .
CCOC(=O)C1=C(C)N=c2s/c(=C\c3ccc(OCC(=O)O)cc3)c(=O)n2C1c1ccc(OC(C)C)cc1 (stereo not drawn) | -1.8 | -24 | i | i | i | i | i | i | i
O=C(COCc1cc(-c2ccc3c(c2)OCO3)on1)N1CCN(c2cccc(C(F)(F)F)c2)CC1 | -0.06 | -7 | i | i | i | i | . | . | .
CCOc1ccccc1N(C)C(=O)c1cc2c(=O)n(CC)c3ccccc3c2s1 | -0.69 | -8 | i | i | i | -14* | 70%* | i | 38%*
O=C(Cn1c2c(c(-c3ccccc3)cc1=O)CCCC2)N1CCCCCC1 | 0.36 | -18 | i | i | i | i | i | i | 32%*
Cc1cccc2nc(-c3ccccc3)nc(N3CCC(O)(c4ccc(Cl)cc4)CC3)c12 | -0.18 | -5 | i | i | i | -10* | 61%* | i | 32%*
COc1cc(/C=N/OCC(=O)NC23CC4CC(CC(C4)C2)C3)ccc1OCc1ccccc1 | -1.1 | -5 | i | i | i | i | i | i | 26%*
CCOC(=O)C1=NN(C(=O)COc2ccccc2)C(O)(c2ccc(Br)cc2)C1 (stereo not drawn) | 0.05 | 1 | i | i | i | -11* | i | i | i
NC(=O)c1nsc(C(=O)N(c2ccc(Cl)cc2)C(C(=O)NCC2CCCO2)c2cccs2)c1N (stereo not drawn) | 0.01 | -5 | i | i | i | i | . | . | .
CCOC(=O)N1CCN(C(=O)CNC(=O)c2ccc(Br)cc2)CC1 | 0.2 | -7 | i | i | i | i | . | . | .
O=C(NNC(=S)Nc1ccc(Br)cc1)c1ccccc1Br | 0.73 | -16 | i | i | i | i | i | i | i
COc1ccc(Cn2c(=O)[nH]c3cc(C(=O)N4CCN(c5ccc(C(C)=O)cc5)CC4)ccc3c2=O)cc1 | 1.5 | -8 | i | i | i | i | . | . | .
CCCCCC(=O)Nc1ccccc1N1CCN(c2ccccc2)CC1 | 0.14 | -5 | i | i | -11* | -13* | 49%* | i | 36%*
COCCn1c(SCc2cccc([N+](=O)[O-])c2)nc2ccccc2c1=O | 1.4 | -7 | i | i | i | -8.8* | 64%* | i | 30%*
COc1cccc(OC)c1C(=O)Nc1ccc2c(c1)N(S(=O)(=O)c1cccs1)CCC2 | -0.33 | -6 | i | i | i | i | . | . | .
CC1CC(C)CN(C(=O)c2ccc(C(=O)c3ccccc3)cc2)C1 (stereo not drawn) | 1.6 | -13 | i | i | i | i | i | i | i
CCN(C[C@H]1N[C@@](CC)(C(=O)OC)[C@H]2C(=O)N(Cc3ccccc3)C(=O)[C@@H]12)S(=O)(=O)c1ccc(F)cc1 | . | . | . | . | i | . | . | . | .
CC(=O)Nc1ccc(N/C=C/C(=O)c2ccc(C)o2)cc1 | -0.76 | -5 | i | i | i | i | . | . | .
CCC(=O)c1ccc(OCC(=O)N2CCN(S(=O)(=O)c3ccc(Cl)s3)CC2)cc1 | . | . | . | . | i | . | . | . | .
COC(=O)c1cc2occc2n1Cc1cccc(C)c1 | -0.01 | -13 | i | i | i | i | . | . | .
COc1ccccc1N1CCN(C(=O)CSc2nc3ccccc3nc2N2CCC(C)CC2)CC1 | -1.1 | -15 | i | i | i | i | i | i | i
CCOC(=O)c1c(NC(=O)C(C)Sc2cccc[n+]2[O-])sc2c1CCN(Cc1ccccc1)C2 (stereo not drawn) | . | . | . | . | i | . | . | . | .
COc1ccc(S(=O)(=O)N2CCSC2c2ccccc2)cc1 (stereo not drawn) | -3.1 | -9 | i | i | i | i | . | . | .
COCCOc1ccc(C(F)(F)F)cc1NC(=O)c1ccc(C)cc1 | 0.76 | -5 | i | i | i | i | . | . | .
SMILES | Kir21 block | hERG protect | KCNQ1 act | KCNQ1 inh | KCNK3 block | KCNK9 block | KCNK9 inh conf | Kir2-1 spec | KCNK9 uninduced
COc1ccc(C/C(=N\O)c2ccc(OC)cc2)cc1 | -0.49 | -10 | i | i | i | i | i | i | i
COC(=O)c1ccc(N2C(=O)CC(SCC(=O)Nc3ccc(OC)cc3)C2=O)cc1 (stereo not drawn) | 1.6 | -10 | i | i | i | i | . | . | .
Cc1cc(-c2ccc(S(=O)(=O)N3CCN(C)CC3)s2)on1 | -0.89 | -5 | i | i | i | i | . | . | .
CC(=O)Nc1cccc(C(=O)Nc2ccccc2N2CCOCC2)c1 | -2.5 | -12 | i | i | i | i | . | . | .
O=C(O)CN1C(=O)/C(=C\c2cc(Br)ccc2OCc2ccccc2F)SC1=S | 2.2 | -9 | i | i | i | i | i | i | i
Cc1cccc(N2CCN(C(=O)c3ccc(CS(=O)Cc4ccc(Cl)cc4)o3)CC2)c1C (stereo not drawn) | 0.17 | -15 | i | i | i | i | . | . | .
O=C(COc1coc(CN2CCN(c3ccccc3)CC2)cc1=O)Nc1ccc(F)cc1 | -0.83 | -10 | i | i | i | i | . | . | .
CC(C)C(NC(=O)CCNC(=O)c1ccc([N+](=O)[O-])cc1)c1nc2ccccc2[nH]1 (stereo not drawn) | . | . | . | . | i | . | . | . | .
Cc1cc(C)cc(CC(Cc2nc3ccccc3[nH]2)c2nc3ccccc3[nH]2)c1 (stereo not drawn) | -0.61 | -8 | i | 12* | i | -8.1* | 29%* | i | 37%*
COc1ccccc1/C=C/C(=O)OCC(=O)NCc1ccc2c(c1)OCO2 | . | . | . | . | i | . | . | . | .
C[C@]12c3[nH]c4cc(-c5ccco5)ccc4c3CCN1C(=O)[C@@H](CC(=O)NCc1cccc(C(F)(F)F)c1)C[C@@H]2C(=O)N1CCCCC1 | . | . | . | . | i | . | . | . | .
